Assay results: ChEMBL document CHEMBL4308914, “Discovery of potent, low-absorbable sodium-dependent glucose cotransporter 1 (SGLT1) inhibitor SGL5213 for type 2 diabetes treatment” (Bioorg Med Chem, 2019)

Legend:
[1] = Permeability of the compound at pH 7.4 by PAMPA assay; format: ADME; settings: read-out: permeability
Outline: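 PAMPA at pH 7.4: filter coated with GIT-0 lipid; donor compartment holds compound in universal buffer at 25 μM or 5 μM; permeability reported as ×10⁻⁶ cm/s.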

[2] = target: T1, Sodium/glucose cotransporter 1 (Homo sapiens, UniProt P13866); test: Inhibition of human SGLT1 expressed in CHOK1 cells assessed as reduction in sodium-dependent glucose uptake after 30 mins in presence of [14C]-methyl-alpha -D-glucopyranoside by microbeta counting method; format: cell-based
T1 sequence (P13866 whole entry): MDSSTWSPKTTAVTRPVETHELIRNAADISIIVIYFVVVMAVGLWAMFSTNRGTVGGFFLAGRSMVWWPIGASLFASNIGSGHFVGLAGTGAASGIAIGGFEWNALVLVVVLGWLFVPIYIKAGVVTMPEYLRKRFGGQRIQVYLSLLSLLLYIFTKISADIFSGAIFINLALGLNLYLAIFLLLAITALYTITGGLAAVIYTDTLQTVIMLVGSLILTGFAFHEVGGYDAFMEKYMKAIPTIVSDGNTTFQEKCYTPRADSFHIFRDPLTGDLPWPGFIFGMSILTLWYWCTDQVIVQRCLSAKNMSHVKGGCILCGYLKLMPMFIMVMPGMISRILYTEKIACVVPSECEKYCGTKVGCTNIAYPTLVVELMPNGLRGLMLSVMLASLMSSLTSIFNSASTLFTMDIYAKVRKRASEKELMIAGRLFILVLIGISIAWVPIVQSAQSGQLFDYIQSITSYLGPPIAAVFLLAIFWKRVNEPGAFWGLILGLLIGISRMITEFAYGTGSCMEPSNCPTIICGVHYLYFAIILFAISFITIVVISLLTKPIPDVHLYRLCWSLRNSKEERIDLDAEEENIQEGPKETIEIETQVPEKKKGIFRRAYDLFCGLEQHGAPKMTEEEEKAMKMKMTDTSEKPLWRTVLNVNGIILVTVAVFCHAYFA
Outline: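 CHO-K1 cells stably expressing human SGLT1, preincubated 20 min in Na-free choline buffer (pH 7.4). Uptake buffer (140 mM NaCl, HEPES/Tris pH 7.4) with 0.1 mM methyl-α-D-glucopyranoside plus [14C] tracer and test compound, 30 min at 37 °C. Cells washed, lysed in NaOH, radioactivity counted. Choline-for-Na buffer as background. Six concentrations; IC50 vs untreated control; mean of at least two experiments.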

[3] = target: T2, Sodium/glucose cotransporter 2 (Homo sapiens, UniProt P31639); test: Inhibition of human SGLT2 expressed in CHOK1 cells assessed as reduction in sodium-dependent glucose uptake after 1 hr in presence of [14C]-methyl-alpha -D-glucopyranoside by microbeta counting method; format: cell-based
T2 sequence (P31639 whole entry): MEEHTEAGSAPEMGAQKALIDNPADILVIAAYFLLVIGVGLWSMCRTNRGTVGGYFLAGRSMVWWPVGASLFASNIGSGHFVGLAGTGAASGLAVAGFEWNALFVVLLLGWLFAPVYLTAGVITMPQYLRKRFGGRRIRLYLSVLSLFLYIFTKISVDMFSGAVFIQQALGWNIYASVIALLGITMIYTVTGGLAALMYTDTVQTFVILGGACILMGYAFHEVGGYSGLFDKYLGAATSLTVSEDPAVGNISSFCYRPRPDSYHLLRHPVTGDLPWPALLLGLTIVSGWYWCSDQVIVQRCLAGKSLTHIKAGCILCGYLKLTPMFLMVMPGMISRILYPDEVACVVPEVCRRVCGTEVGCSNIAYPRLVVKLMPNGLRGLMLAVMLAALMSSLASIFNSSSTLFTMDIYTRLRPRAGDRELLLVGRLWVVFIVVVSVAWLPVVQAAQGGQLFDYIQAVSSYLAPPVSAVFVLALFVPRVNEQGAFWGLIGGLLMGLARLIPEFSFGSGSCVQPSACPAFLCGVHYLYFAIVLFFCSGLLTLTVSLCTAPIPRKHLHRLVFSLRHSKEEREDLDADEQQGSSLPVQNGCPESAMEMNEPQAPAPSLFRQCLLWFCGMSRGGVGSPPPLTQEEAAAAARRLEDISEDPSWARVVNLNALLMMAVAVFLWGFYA
Outline: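 Human SGLT2 stably expressed in CHO-K1 cells; 20 min Na-free choline pretreatment, then Na+ uptake buffer pH 7.4 with 1 mM methyl-α-D-glucopyranoside containing [14C] label plus compound, 1 h at 37 °C. Washed, NaOH lysis, scintillation counting; Na-free buffer for background. IC50 from six concentrations relative to uninhibited uptake; mean of at least two experiments.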

[4] = Oral bioavailability in Sprague-Dawley rat at 30 mg/kg; format: ADME, organism-based; settings: in vivo
Outline: (§1)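 Fasted male SD rats dosed orally in 0.5% CMC Na; tail-vein plasma sampled over time and analysed by LC-MS/MS. Non-compartmental analysis; bioavailability relative to i.v. dosing in saline; mean of three animals.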

[5] = Drug uptake in Sprague-Dawley rat kidney at 0.3 mg/kg, iv administered as single dose after 2 hrs by LCMS analysis; format: ADME, organism-based; settings: read-out: Drug uptake
Outline: (§2)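 Fasted male SD rats given single i.v. dose in saline; animals euthanized at 2, 24 and 72 h, kidneys homogenized in purified water and unchanged drug measured by LC-MS/MS (ng/g tissue). Mean ± SD of three animals; 72 h level also expressed relative to 2 h value.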

[6] = Volume of distribution at steady sate in Sprague-Dawley rat at 0.4 mg/kg, iv; format: ADME, organism-based; settings: in vivo, read-out: Vdss
Outline: (§3)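 Fasted male SD rats, single i.v. dose in saline; tail-vein blood sampled over time, plasma analysed by LC-MS/MS. Parameters by non-compartmental analysis; mean of three animals.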

[7] = Drug uptake in Sprague-Dawley rat kidney assessed as unchanged drug level at 0.3 mg/kg, iv administered as single dose after 72 hrs by LCMS analysis relative to control; format: ADME, organism-based; settings: in vivo; outline: as §2
[8] = Drug excretion in bile duct cannulated Sprague-Dawley rat bile at 0.3 mg/kg, iv administered as single dose after 24 hrs by LCMS analysis; format: ADME, organism-based; settings: read-out: Drug excretion
Outline: (§4)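 Bile duct-cannulated SD rats given single i.v. dose in saline; urine and bile collected over 24 h. Unchanged drug quantified by LC-MS/MS and expressed as cumulative % of dose; mean ± SD of three animals.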

[9] = Total clearance in Sprague-Dawley rat at 0.4 mg/kg, iv; format: ADME, organism-based; settings: in vivo; outline: as §3
[10] = Drug uptake in Sprague-Dawley rat kidney at 0.3 mg/kg, iv administered as single dose after 24 hrs by LCMS analysis; format: ADME, organism-based; settings: read-out: Drug uptake; outline: as §2
[11] = Drug excretion in bile duct cannulated Sprague-Dawley rat urine at 0.3 mg/kg, iv administered as single dose after 24 hrs by LCMS analysis; format: ADME, organism-based; settings: read-out: Drug excretion; outline: as §4
[12] = Cmax in Sprague-Dawley rat at 30 mg/kg, po; format: ADME, organism-based; design: dose 30 mg/kg, route oral; settings: in vivo; outline: as §1
[13] = Drug uptake in Sprague-Dawley rat kidney at 0.3 mg/kg, iv administered as single dose after 72 hrs by LCMS analysis; format: ADME, organism-based; settings: read-out: Drug uptake; outline: as §2
[14] = Drug excretion in bile duct cannulated Sprague-Dawley rat bile at 2 mg/kg, iv administered as single dose after 24 hrs by LCMS analysis; format: ADME, organism-based; settings: read-out: Drug excretion; outline: as §4
[15] = Drug excretion in bile duct cannulated Sprague-Dawley rat urine at 2 mg/kg, iv administered as single dose after 24 hrs by LCMS analysis; format: ADME, organism-based; settings: read-out: Drug excretion; outline: as §4

With `Cc1cc(/C=C/C(C)(C)C(=O)NC(C)(C)CO)ccc1Cc1cc([C@@H]2O[C@H](CO)[C@@H](O)[C@H](O)[C@H]2O)c(C)cc1C` the Papp [1] was 7.5 ×10⁻⁶ cm/s, the IC50 [2] was 111 nM and the IC50 [3] was 84 nM.
For `COc1cc(C(C)C)c(Cc2ccc(/C=C/C(C)(C)C(=O)NC(C)(C)CO)cc2)cc1[C@@H]1O[C@H](CO)[C@@H](O)[C@H](O)[C@H]1O`, the Papp [1] was 1.8 ×10⁻⁶ cm/s, the IC50 [2] was 36 nM and the IC50 [3] was 34 nM.
`Cc1cc(C)c([C@@H]2O[C@H](CO)[C@@H](O)[C@H](O)[C@H]2O)cc1Cc1ccc(/C=C/C(C)(C)C(=O)NC(C)(C)CO)cc1` gave an IC50 [2] of 22 nM and an IC50 [3] of 10 nM.
With `COc1cc(C(C)C)c(Cc2ccc(/C=C/C(C)(C)C(=O)NC(C)(C)C(=O)N3CCN(C)CC3)cc2C)cc1[C@@H]1O[C@H](CO)[C@@H](O)[C@H](O)[C@H]1O` the IC50 [2] was 55 nM and the IC50 [3] was 281 nM.
Work on `COc1cc(C(C)C)c(Cc2ccc(/C=C/C(C)(C)C(=O)NC(C)(C)CO)cc2C)cc1[C@@H]1O[C@H](CO)[C@@H](O)[C@H](O)[C@H]1O` yielded an IC50 [2] of 74 nM and an IC50 [3] of 354 nM.
With `Cc1cc(/C=C/C(C)(C)C(=O)NC(C)(C)C(=O)NCC(C)(C)N)ccc1Cc1cc([C@@H]2O[C@H](CO)[C@@H](O)[C@H](O)[C@H]2O)c(O)cc1C(C)C` the bioavailability [4] was 0.09%, the concentration at 2 h [5] was 1060 ng/g and the Vd [6] was 0.964 L/kg. For the same molecule, the Drug uptake [7] was 1.2%, the dose excreted at 24 h [8] was 89.8% and the clearance [9] was 62.7 mL/min/kg. It also gave a concentration at 24 h [10] of 83.8 ng/g, a dose excreted at 24 h [11] of 5.3% and a Cmax [12] of 5.34 ng/mL. The concentration at 72 h [13] was 12.5 ng/g.
`Cc1cc(O)c([C@@H]2O[C@H](CO)[C@@H](O)[C@H](O)[C@H]2O)cc1Cc1ccc(CCNC(=O)NC(CO)(CO)CO)cc1` showed a concentration at 2 h [5] of 1900 ng/g, a dose excreted at 24 h [14] of 30.2% and a Drug uptake [7] of 42%. It also gave a dose excreted at 24 h [15] of 36.2%, a concentration at 24 h [10] of 1110 ng/g and a concentration at 72 h [13] of 803 ng/g.
`Cc1cc(C)c([C@@H]2O[C@H](CO)[C@@H](O)[C@H](O)[C@H]2O)cc1Cc1ccc(/C=C/C(C)(C)C(=O)NC(C)(C)CO)cc1Cl` gave an IC50 [2] of 176 nM.
